These results are taken from ChEMBL document CHEMBL1629689, “Cross-resistance to nitro drugs and implications for treatment of human African trypanosomiasis” (Antimicrob Agents Chemother, 2010).

The test system of series [1] is Trypanosoma brucei. Put plainly: Selectivity ratio of EC50 for Trypanosoma brucei NfxR2 to EC50 for Trypanosoma brucei. In kind it is functional. An outline of the steps:
(§1)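 Resistance factor taken as EC50 for resistant cells divided by EC50 for wild-type S427 bloodstream T. brucei, both from the same in vitro growth-inhibition assay. EC50 values come from at least three independent experiments.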

Series [2] deals with Blood. The series can be described thus: Metabolic stability in blood of NMRI mouse assessed as accumulation of sulfone metabolite at 200 mg/kg, po measured after 8 hrs. To be noted: in vivo.
Series [3] relates to Trypanosoma brucei. The series can be described thus: Selectivity ratio of EC50 for Trypanosoma brucei NfxR1 to EC50 for Trypanosoma brucei. In kind it is functional. An outline of the steps: as §1
The test system of series [4] is Trypanosoma brucei. The series can be described thus: Antimicrobial activity against Trypanosoma brucei. It counts as functional, organism-based. An outline of the steps: (§2)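 T. brucei bloodstream-form single-marker S427 (wild type) and cloned nifurtimox-resistant lines, cultured at 37°C in HMI9-T with 2.5 µg/ml G418. Growth inhibition measured, data corrected for background cell density and expressed as % of untreated cells. EC50 from a two-parameter fit with slope factor. At least three independent experiments; weighted means ± weighted SD.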

For series [5], the system named is Trypanosoma brucei. Put plainly: Antimicrobial activity against Trypanosoma brucei NfxR1. It counts as functional, organism-based. An outline of the steps: as §2
Series [6] has as its system Trypanosoma brucei. Put plainly: Antimicrobial activity against Trypanosoma brucei NfxR2. It counts as functional, organism-based. An outline of the steps:
as §2

Series [7] relates to Trypanosoma brucei. The series can be described thus: Antimicrobial activity against Trypanosoma brucei wild type.
The test system of series [8] is Trypanosoma brucei. To be noted: NfxR1, 100 mg/kg.
Series [9] deals with Trypanosoma brucei gambiense. The series can be described thus: Antimicrobial activity against Trypanosoma brucei gambiense.
For series [10], the system named is Trypanosoma brucei. The series can be described thus: animal or person. Conditions: in Mus musculus, ip, 96 h.
In series [11] the test system is Trypanosoma brucei. The series can be described thus: Antimicrobial activity against Trypanosoma brucei NfxR1 infected in dosed NMRI administered QD for 3 days measured on day 6 by neubuaer hemocytometry.
A short description of series [12]: Cmax in NMRI mouse at 200 mg/kg, po after 15 mins. Further details: dose 200 mg/kg, route oral. It counts as ADME, organism-based. Conditions: in vivo. In outline: (§3)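 Single oral dose of 200 mg/kg to NMRI mice, vehicle 10% DMSO in peanut oil. Tail-vein blood (10 µl) taken into water at 0.25, 0.5, 1, 2, 4, 6 and 8 h. Samples extracted by acetonitrile protein precipitation with internal standard. Parent and sulfoxide and sulfone metabolites measured by UPLC-MS/MS (positive ESI, MRM). Triplicate measurements.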

Series [13] deals with Blood. Put plainly: Metabolic stability in blood of NMRI mouse assessed as accumulation of sulfoxide metabolite at 200 mg/kg, po measured after 2 hrs. Conditions: in vivo. In kind it is ADME, organism-based. Also on record: dose 200 mg/kg, route oral. In outline:
as §3

The test system of series [14] is Trypanosoma brucei. Put plainly: Antimicrobial activity against wild type Trypanosoma brucei infected in dosed NMRI administered QD for 3 days measured on day 6 by neubuaer hemocytometry.
The subject of series [15] is Trypanosoma brucei. The series can be described thus: Antimicrobial activity against Trypanosoma brucei NfxR1 infected in mouse assessed as decrease in parasitemia level at 200 mg/kg, QD for 3 days measured on day 60 by neubuaer hemocytometry.
Series [16] can be described thus: Fraction unbound in plasma of NMRI mouse at 200 mg/kg, po. In kind it is ADME, organism-based. Also on record: dose 200 mg/kg, route oral.
The test system of series [17] is Trypanosoma brucei. Put plainly: Antimicrobial activity against Trypanosoma brucei wild type. The source holds these as a separate data set.
The test system of series [18] is Trypanosoma brucei. Put plainly: Antimicrobial activity against wild type Trypanosoma brucei infected NMRI assessed as cure rate at 50 mg/kg, QD for 3 days measured on day 6 by neubuaer hemocytometry.

Values after ≈ are worked out from the molar mass of the structure shown. Active and inactive are the calls of the source. The calls are words filed in the database; no cut-off is given here. Some results are limits rather than exact numbers.

As for `Cn1c([N+](=O)[O-])cnc1COc1ccc(S(C)(=O)=O)cc1` [FEXINIDAZOLE SULFONE], the “Ratio EC50” value in the series with Trypanosoma brucei [1] and in the series on Trypanosoma brucei [3] was 15 in each case. The Stability in the series on Blood [2] stood at 55000 ng/mL. Moreover, the figures for the EC50 in the series on Trypanosoma brucei [4], in the series with Trypanosoma brucei [5] and in the series on Trypanosoma brucei [6] were 0.62 µM, 9.6 µM and 9.5 µM, respectively.

For `NC(=O)N/N=C/c1ccc([N+](=O)[O-])o1` [NITROFURAZONE], the “Ratio EC50” value in the series on Trypanosoma brucei [1] and in the series with Trypanosoma brucei [3] was 12 each time. Also, the EC50 in the series with Trypanosoma brucei [4] worked out at 0.31 µM; in the series on Trypanosoma brucei [5], 3.7 µM; in the series with Trypanosoma brucei [6] it was 3.7 µM.

On to `CC1CS(=O)(=O)CCN1/N=C/c1ccc([N+](=O)[O-])o1` (configuration not stated) [NIFURTIMOX], for which, in the series on Trypanosoma brucei [7], the MIC is 15.2 µM (≈ 4.37 µg/mL). The inhibition result in the series on Trypanosoma brucei [8] was “inactive”. In [9], this compound came in with an EC50 of 0.26 µM. Also, in the series with Trypanosoma brucei [10], the ED50 was 36.7 mg/kg and the ED99 worked out at 128 mg/kg.

With `N=C(N)c1ccc(OCCCCCOc2ccc(C(=N)N)cc2)cc1` [PENTAMIDINE], the “Ratio EC50” value came to 2 in the series on Trypanosoma brucei [1] and 3 in the series on Trypanosoma brucei [3]. Also, the values for the EC50 in the series on Trypanosoma brucei [4], in the series with Trypanosoma brucei [5] and with Trypanosoma brucei [6] were 0.00095 µM, 0.0026 µM and 0.0017 µM, respectively.

Turning to `Cn1c([N+](=O)[O-])cnc1COc1ccc([S+](C)[O-])cc1` (configuration not stated) [FEXINIDAZOLE SULFOXIDE], the figures for the “Ratio EC50” value in the series with Trypanosoma brucei [1] and in the series on Trypanosoma brucei [3] were 15 and 13, respectively. For the same compound, the EC50 came out at 1.4 µM in the series with Trypanosoma brucei [4], 18.4 µM in the series on Trypanosoma brucei [5] and 21 µM in the series with Trypanosoma brucei [6].

Consider `CSc1ccc(OCc2ncc([N+](=O)[O-])n2C)cc1` [FEXINIDAZOLE], for which the values for the ED50 in the series with Trypanosoma brucei [11] and in the series with Trypanosoma brucei [14] were 171 mg/kg and 21 mg/kg, respectively. For the same compound, the highest level in series [12] (Cmax) was 961 ng/mL. Besides, the Stability with Blood [13] turned out to be 40000 ng/mL. Moreover, the inhibition result in the series with Trypanosoma brucei [15] is “inactive”. The compound further showed a fraction unbound in series [16] of 0.147. The compound also gave an MIC against Trypanosoma brucei [17] of 17.7 µM (≈ 4.94 µg/mL). Besides, the Activity in the series on Trypanosoma brucei [18] was 100%.

`Cc1ncc([N+](=O)[O-])n1CCO` [METRONIDAZOLE]: the EC50 in the series on Trypanosoma brucei [4], in the series on Trypanosoma brucei [5] and in the series on Trypanosoma brucei [6] was greater than 500 µM throughout.

For `O=[N+]([O-])c1cn2c(n1)OC[C@@H](OCc1ccc(OC(F)(F)F)cc1)C2` [PRETOMANID], the “Ratio EC50” value with Trypanosoma brucei [1] and with Trypanosoma brucei [3] was 1 throughout. Moreover, the EC50 was 37.8 µM in the series with Trypanosoma brucei [4], 30.5 µM in the series on Trypanosoma brucei [5] and 30.8 µM in the series on Trypanosoma brucei [6].

On to `O=C(Cn1ccnc1[N+](=O)[O-])NCc1ccccc1` [BENZNIDAZOLE], for which the “Ratio EC50” value in the series on Trypanosoma brucei [1] and in the series on Trypanosoma brucei [3] was 5 in each case. Also, the figures for the EC50 in the series on Trypanosoma brucei [4], with Trypanosoma brucei [5] and in the series with Trypanosoma brucei [6] were 30 µM, 154 µM and 155 µM, respectively.

With `NC(=O)c1cc(N2CC2)c([N+](=O)[O-])cc1[N+](=O)[O-]` [TRETAZICAR], the “Ratio EC50” value in the series on Trypanosoma brucei [1] turned out to be 19; with Trypanosoma brucei [3] it was 15. The EC50 came to 0.54 µM in the series on Trypanosoma brucei [4], 8 µM in the series with Trypanosoma brucei [5] and 10.2 µM with Trypanosoma brucei [6].

As for `NCCCC(N)(C(=O)O)C(F)F` (configuration not stated) [EFLORNITHINE], the “Ratio EC50” value in the series on Trypanosoma brucei [1] and in the series on Trypanosoma brucei [3] was 1 throughout. Also, the EC50 was determined as 16.4 µM in the series with Trypanosoma brucei [4], 11.9 µM in the series on Trypanosoma brucei [5] and 11.5 µM in the series on Trypanosoma brucei [6].
